This is a sample that favours compounds with a hit; in the whole collection about 2.5% have one here.
Platelet DG rel: platelet dense granule release activity; 300,000 tested, 0.22% active; human platelet-rich plasma, SFLLRN dense granule ATP release, luminescence; inhibition, %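 (compounds screened at 7.5 µM in platelet-rich plasma)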;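 active means mean replicate score, as percent of positive control, at or above 50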
TRPC6 inhibitor: blocks the mouse TRPC6 cation channel. Q61143. HEK293-TRPC6, membrane potential dye, ACh-evoked depolarization; hits give low values. B-score at 10 µM. 310,000 tested, 1.1% active;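 active means B-score under library mean minus 3 SD, initial fluorescence not abnormally high, positive integrated signal ratio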;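 further: B-score derived from integrated fluorescence ratio over the kinetic read; more negative B-score means stronger inhibition of depolarization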
TRPC4 potent: allosterically enhances the mouse TRPC4 cation channel | Q9QUQ5 | HEK293 TRPC4beta/mu-opioid, DAMGO EC20, Fluo-4 Ca2+ flux; hits give high values | B-score at 10 µM | 310,000 tested, 0.42% active | AID 2227;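 active means B-score of calcium response area above 5 SD of library B-scores, with initial fluorescence ratio within 5 SD of library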
Target sequence (Q9QUQ5 whole entry, looked up): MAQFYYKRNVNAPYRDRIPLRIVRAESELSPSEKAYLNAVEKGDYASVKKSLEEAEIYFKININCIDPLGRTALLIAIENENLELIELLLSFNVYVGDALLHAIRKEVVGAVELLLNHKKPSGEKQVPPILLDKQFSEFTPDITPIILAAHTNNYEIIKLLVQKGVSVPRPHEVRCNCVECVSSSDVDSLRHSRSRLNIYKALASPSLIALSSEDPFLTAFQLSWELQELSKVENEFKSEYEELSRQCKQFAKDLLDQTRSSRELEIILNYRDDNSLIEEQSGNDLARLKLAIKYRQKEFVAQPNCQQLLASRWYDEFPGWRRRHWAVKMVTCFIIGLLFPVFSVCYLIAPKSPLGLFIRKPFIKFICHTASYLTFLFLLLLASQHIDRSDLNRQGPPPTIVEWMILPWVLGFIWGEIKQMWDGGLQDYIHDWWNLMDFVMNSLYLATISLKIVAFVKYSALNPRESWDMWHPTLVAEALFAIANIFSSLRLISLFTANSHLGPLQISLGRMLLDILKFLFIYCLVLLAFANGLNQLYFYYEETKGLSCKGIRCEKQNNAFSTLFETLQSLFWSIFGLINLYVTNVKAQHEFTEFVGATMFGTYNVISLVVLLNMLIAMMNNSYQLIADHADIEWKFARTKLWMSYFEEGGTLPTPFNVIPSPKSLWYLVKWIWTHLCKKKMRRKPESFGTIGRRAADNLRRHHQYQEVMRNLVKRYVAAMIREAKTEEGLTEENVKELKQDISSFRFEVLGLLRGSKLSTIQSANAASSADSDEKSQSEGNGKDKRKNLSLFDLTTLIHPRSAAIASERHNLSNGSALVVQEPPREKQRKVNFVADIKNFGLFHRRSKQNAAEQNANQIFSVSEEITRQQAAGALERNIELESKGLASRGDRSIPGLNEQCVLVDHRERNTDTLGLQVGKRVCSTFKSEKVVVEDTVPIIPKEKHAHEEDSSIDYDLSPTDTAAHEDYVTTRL
TRPC4 block: inhibitors of mouse TRPC4 channel | B-score at 10 µM | Q9QUQ5 | 300,000 tested, 0.39% active | AID 2247 | HEK293 TRPC4beta/mu-opioid, DAMGO-evoked Fluo4 calcium flux; hits give low values;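 active means B-score over 3 SD under the library average, no early fluorescence shift, positive overall ratio signal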
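Material: HEK293 cells with stable TRPC4beta plus mu-opioid receptor expression / Probe or stimulus: DAMGO in two steps, submaximal then maximal / Compound: single concentration per test compound / Technique: kinetic Fluo4 fluorescence imaging of calcium influx / Read-out: per-well B score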
TRPC6 activator: activators of mouse TRPC6 channel; Q61143; HEK293-TRPC6 membrane potential dye fluorescence; hits give high values; B-score at 10 µM; 310,000 tested, 0.13% active; AID 2550;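 active means B-score of the integrated fluorescence ratio above library mean plus 3 SD, and starting fluorescence ratio within library mean plus 5 SD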;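 further: higher score means more depolarization so channel activation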
TRPC4 act: TRPC4 (mouse) channel activation. Q9QUQ5. HEK293 TRPC4beta/mu-opioid, Fluo4 calcium fluorescence; hits give high values. B-score at 10 µM. 310,000 tested, 0.49% active;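 active means B-score above 5 SD of library B-scores, and initial fluorescence ratio not above library mean plus 5 SD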;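 further: positive B-score marks a calcium rise read as TRPC4 activation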
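Material: HEK293 stable line with TRPC4beta plus mu-opioid receptor; technique: Fluo4 calcium-sensitive dye fluorescence, kinetic, 1 Hz baseline; timing: Fluo4 dye loading 45 min at room temperature, 110 s recording; controls: assay buffer as low control, maximal DAMGO as high control; read-out: integrated baseline-normalised fluorescence ratio, converted to per-well B score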
TRPC4 spec 2: second selectivity test of TRPC6 inhibitors: effect on mouse TRPC4; shares compounds with TRPC6 inhibitor; HEK293 TRPC4/MOR, membrane potential dye fluorescence; channel activated by saturating DAMGO dose; inhibition, % at 10 µM; 920 tested, 42% active; AID 2776;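 active means compounds whose fluorescence signal differed from control wells by over 3 SD, either direction, in both duplicate plates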
TRPC4 spec: tests whether TRPC6 inhibitors also affect mouse TRPC4. shares compounds with TRPC6 inhibitor. HEK293 TRPC4/mu-opioid, membrane potential fluorescence. activity change, negative = inhibition, % at 10 µM. AID 2777. 920 tested, 61% active;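 active means rise or fall in signal beyond 3 SD of buffer-only wells in both replicate plates, either sign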;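 further: integrated kinetic ratio of fluorescence range over baseline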
HEK293 MPD ctr 2-1: parental HEK293 nonspecific activity of TRPC6 inhibitors, second screen | shares compounds with TRPC6 inhibitor | parental HEK293 membrane potential dye fluorescence; maximal acetylcholine challenge after compound addition | signal change vs control, % at 10 µM | 920 tested, 31% active;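 active means membrane potential signal moving either way by over 3 SD of the maximum-effect control, in both duplicate plates, meaning non-specific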
HEK293 MPD ctr-1: parental HEK293 nonspecific activity of TRPC6 inhibitors; shares compounds with TRPC6 inhibitor; 920 tested, 60% active; parental HEK293 membrane potential dye fluorescence; AID 2780; membrane potential signal change, % at 10 µM;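 active means membrane potential signal shifting up or down by more than 3 SD of buffer-only wells, on both duplicate plates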
HEK293 MPD ctr-2: checks TRPC6 modulator effects in parental HEK293 cells; shares compounds with TRPC6 inhibitor; membrane potential dye fluorescence; membrane potential signal change, % at 10 µM; 2,400 tested, 51% active; AID 488924;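 active means membrane potential signal moves up or down beyond 5 SD from buffer-only wells, on both duplicate plates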
HEK293 MPD ctr 2-2: second check of TRPC6 modulator effects in parental HEK293 cells; shares compounds with TRPC6 inhibitor; membrane potential dye fluorescence; after compound, maximal acetylcholine stimulation; 2,400 tested, 14% active; AID 488926; inhibition, % at 10 µM;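 active means membrane potential signal drops by more than 5 SD from the mean control signal, in both duplicate plates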
TRPC4 ctr mod: mouse TRPC4 off-target activity of TRPC6 modulators | shares compounds with TRPC6 inhibitor | AID 488927 | percent change from control (negative = decrease, positive = increase), % at 10 µM | HEK293 TRPC4/mu-opioid, membrane potential fluorescence | 2,400 tested, 69% active;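 active means membrane potential signal moved up or down beyond 5 SD of buffer control wells, in both duplicate plates, actives on both sides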
TRPC4/MOR inh 2: second selectivity test of TRPC6 modulators against mouse TRPC4; AID 488928; 2,400 tested, 55% active; inhibition, % at 10 µM; HEK293 TRPC4/mu-opioid, membrane potential dye fluorescence; stimulated with maximal-effect DAMGO; shares compounds with TRPC6 inhibitor;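 active means drop in membrane potential signal beyond 5 SD of the control wells in both duplicate plates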;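 further: TRPC4 counter screen for TRPC6 hits run under conditions tuned for TRPC6 not TRPC4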
TRPC6 inh conf: mouse TRPC6 inhibitor confirmation | shares compounds with TRPC6 inhibitor | HEK293-TRPC6, membrane potential dye, ACh-evoked depolarization | inhibition, % at 10 µM | 3,300 tested, 43% active;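 active means fluorescence ratio falls more than 5 SD below the full-stimulation control mean, in both duplicate runs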;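 further: integrated fluorescence ratio of peak minus minimum over baseline after agonist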
TRPC6 act conf: mouse TRPC6 activator confirmation. shares compounds with TRPC6 inhibitor. HEK293-TRPC6 membrane potential dye fluorescence, FDSS. activation, % at 10 µM. 2,800 tested, 11% active. AID 488961;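 active means ratio signal rise beyond 5 SD above unstimulated control wells' mean, seen in both duplicate runs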
Large screens that a line does not name were inactive (follow-up assays come after a bar, where shown).

Cc1ccc(C)c(N2CCN(C(=O)c3ccc(NS(=O)(=O)c4c(C)noc4C)cc3)CC2)c1	TRPC6 inhibitor -6.5 | HEK293 MPD ctr-2 inactive | HEK293 MPD ctr 2-2 inactive | TRPC4 ctr mod -15% | TRPC4/MOR inh 2 50% | TRPC6 inh conf 74% | TRPC6 act conf inactive
Cc1ccc(C)c(S(=O)(=O)N2CCN(C(=O)C3CC3C)CC2)c1 (stereo unspecified)	none
CCOC(=O)N1CCC(c2cc(=O)n3[nH]cc(C(=O)OC)c3n2)CC1	none
CCOC(=O)C1CCN(C(=O)c2ccccc2NC(=O)C2=C(C)OCCS2)CC1	none
Cn1c(=O)c2c(nc(SCC(=O)c3cccs3)n2Cc2ccc(F)cc2)n(C)c1=O	none
CCCn1c(=N)n(CC(=O)c2ccc(Cl)cc2)c2ccccc21	TRPC6 inhibitor -7.3 | TRPC4 spec 2 26% | TRPC4 spec 35% | HEK293 MPD ctr 2-1 258% | HEK293 MPD ctr-1 3.4% | TRPC6 inh conf inactive | TRPC6 act conf inactive
COc1ccccc1CNC(=O)C1CCCN(S(=O)(=O)c2cccc3nonc23)C1 (stereo unspecified)	none
Cc1ccc(NC(=O)c2noc3c2CCC3)cc1C	none
NC(=O)c1ccccc1N/C=C/C(=O)c1ccc(F)cc1	none
CCOC(=O)c1cnc2c(Cl)cccc2c1NCCN1CCOCC1	none
Nc1c2c(nc3ccccc13)N(c1ccccc1)CC2	TRPC6 inhibitor -8, TRPC4 block -6 | HEK293 MPD ctr-2 -130% | HEK293 MPD ctr 2-2 inactive | TRPC4 ctr mod -40% | TRPC4/MOR inh 2 85% | TRPC6 inh conf 48% | TRPC6 act conf inactive
COc1ccccc1CCC(=O)N(C)CC(=O)Nc1ccc(F)cc1	none
CCCCCCn1c(=O)[nH]c2c(c1=O)CCC2	none
CC(=O)[C@@]1(O)C(C)CC2C3C=C(C)C4=Cc5c(cnn5-c5ccccc5)C[C@]4(C)C3C(O)C[C@@]21C (stereo partly specified)	TRPC6 inhibitor -6.44 | HEK293 MPD ctr-2 inactive | HEK293 MPD ctr 2-2 inactive | TRPC4 ctr mod inactive | TRPC4/MOR inh 2 inactive | TRPC6 inh conf inactive
CCOC(=O)c1c(C)n(C)c2ccc(O)c(CN3CCC(C)CC3)c12	TRPC6 inhibitor -9.36 | HEK293 MPD ctr-2 -140.5% | HEK293 MPD ctr 2-2 inactive | TRPC4 ctr mod -18.0% | TRPC4/MOR inh 2 73.0% | TRPC6 inh conf 64.5% | TRPC6 act conf inactive
Cc1ccc(-c2nnc(SCC(=O)NNC(=O)COc3ccccc3C)n2C)cc1	TRPC6 inhibitor -6.2 | HEK293 MPD ctr-2 inactive | HEK293 MPD ctr 2-2 inactive | TRPC4 ctr mod inactive | TRPC4/MOR inh 2 inactive | TRPC6 inh conf inactive | TRPC6 act conf inactive
CC(C)Cc1ccc(CN2CCCC(NC(=O)CCN3CCCO3)C2)cc1 (stereo unspecified)	none
Cc1ccc(Nc2c(-c3ccccn3)nc3cc(C)ccn23)cc1	TRPC6 inhibitor -5.5 | HEK293 MPD ctr-2 -134% | HEK293 MPD ctr 2-2 inactive | TRPC4 ctr mod -27% | TRPC4/MOR inh 2 72% | TRPC6 inh conf inactive | TRPC6 act conf inactive
COc1ccc(C=Nc2ccc3[nH]ncc3c2)c(O)c1	none
COc1cc(CNCCN2CCOCC2)ccc1OCc1ccc(Cl)cc1	none
COc1cc(/C=N/Nc2nc(N3CCCC3)nc(N3CCCC3)n2)ccc1OCc1ccccc1F	TRPC6 inhibitor -7.4 | TRPC4 spec 2 inactive | TRPC4 spec -14% | HEK293 MPD ctr 2-1 inactive | HEK293 MPD ctr-1 inactive | TRPC6 inh conf inactive | TRPC6 act conf inactive
CN(C)CCNS(=O)(=O)c1ccc(N2CCN(c3ccc(F)cc3)CC2)c([N+](=O)[O-])c1	TRPC6 inhibitor -7 | TRPC4 spec 2 40% | TRPC4 spec -14% | HEK293 MPD ctr 2-1 inactive | HEK293 MPD ctr-1 -278% | TRPC6 inh conf 52% | TRPC6 act conf inactive
CCOCCCNC(=S)N1CCCN(c2nc3cc(C)ccc3cc2C#N)CC1	TRPC6 inhibitor -10 | TRPC4 spec 2 inactive | TRPC4 spec inactive | HEK293 MPD ctr 2-1 inactive | HEK293 MPD ctr-1 inactive | TRPC6 inh conf 75%
CN1CCCCc2c1nc1ccccc1c2N (tested in a mixture with another compound)	TRPC6 inhibitor -8.6, TRPC4 block -7 | TRPC4 spec 2 4.5% | TRPC4 spec -19% | HEK293 MPD ctr 2-1 inactive | HEK293 MPD ctr-1 -252% | TRPC6 inh conf 87% | TRPC6 act conf inactive
COc1cccc(OCC(=O)NNC(=S)Nc2ccc(Cl)cc2Cl)c1	none
CN(C)CCCN(C(=O)c1ccc([N+](=O)[O-])s1)c1nc2cc3c(cc2s1)OCCO3	none
CN1CCc2c(c3ccccc3n2Cc2ccccc2)C1	TRPC6 inhibitor -5.4 | HEK293 MPD ctr-2 141% | HEK293 MPD ctr 2-2 inactive | TRPC4 ctr mod 18% | TRPC4/MOR inh 2 64% | TRPC6 inh conf inactive
CC1(C)CC(N=C2C([N+](=O)[O-])=CC=C3C2=NC2(CCCCC2)N3O)CC(C)(C)N1	TRPC6 inhibitor -5.2 | HEK293 MPD ctr-2 -130% | HEK293 MPD ctr 2-2 inactive | TRPC4 ctr mod -26% | TRPC4/MOR inh 2 30% | TRPC6 inh conf inactive | TRPC6 act conf inactive
CCOC(=O)c1cnc2c(Cl)cccc2c1NCCCN1CCOCC1	TRPC6 inhibitor -6.3 | HEK293 MPD ctr-2 -187% | HEK293 MPD ctr 2-2 inactive | TRPC4 ctr mod -30% | TRPC4/MOR inh 2 38% | TRPC6 inh conf 44% | TRPC6 act conf inactive
CCCCCCCCOC(=O)C[N+](C)(C)C/C=C(/C)Cl	TRPC6 inhibitor -7.56 | TRPC4 spec 2 inactive | TRPC4 spec 0.1% | HEK293 MPD ctr 2-1 inactive | HEK293 MPD ctr-1 2.3% | TRPC6 inh conf 61.5% | TRPC6 act conf inactive

Assay outcomes from PubChem.
